One data set relates to LoVo. The experiment in a line: Cytotoxicity against human LoVo cells. In kind it is functional, cell-based.
Data set [1] is described as follows: Inhibition of microtubule assembly.
A short description of data set [2]: Inhibition of microfilament assembly.
The species named for the next data set is Mus musculus. Nature of the data set: Toxicity in mouse. In kind it is organism-based. As to conditions: in vivo.
For data set [3], the target named is T1, DNA topoisomerase 1 (Homo sapiens) (UniProt P11387).
T1 sequence (whole entry): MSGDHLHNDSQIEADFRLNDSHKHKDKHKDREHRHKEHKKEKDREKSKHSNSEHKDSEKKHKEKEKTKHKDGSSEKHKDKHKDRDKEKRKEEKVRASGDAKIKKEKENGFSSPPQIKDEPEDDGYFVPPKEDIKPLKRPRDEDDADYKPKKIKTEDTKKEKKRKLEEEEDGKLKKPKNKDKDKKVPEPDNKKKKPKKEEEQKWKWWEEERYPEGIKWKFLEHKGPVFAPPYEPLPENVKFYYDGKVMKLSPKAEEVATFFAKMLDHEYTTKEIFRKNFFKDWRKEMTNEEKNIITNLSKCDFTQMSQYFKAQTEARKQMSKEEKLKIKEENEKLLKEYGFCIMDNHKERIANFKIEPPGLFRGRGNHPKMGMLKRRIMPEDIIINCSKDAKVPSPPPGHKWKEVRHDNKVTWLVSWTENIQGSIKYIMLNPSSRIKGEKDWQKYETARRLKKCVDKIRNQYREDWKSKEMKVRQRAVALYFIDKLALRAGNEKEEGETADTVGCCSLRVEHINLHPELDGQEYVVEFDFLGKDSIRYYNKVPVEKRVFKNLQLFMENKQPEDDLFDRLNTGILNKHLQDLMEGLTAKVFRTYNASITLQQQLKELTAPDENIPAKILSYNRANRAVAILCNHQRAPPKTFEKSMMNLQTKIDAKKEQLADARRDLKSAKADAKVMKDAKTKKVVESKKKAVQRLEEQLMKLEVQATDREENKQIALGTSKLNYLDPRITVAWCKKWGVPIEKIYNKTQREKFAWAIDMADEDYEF
The experiment in a line: Inhibition of topoisomerase 1.

For a further data set, the system named is KB. The experiment in a line: Cytotoxicity against human KB cells. In kind it is functional, cell-based.
A further data set deals with MC-38. Nature of the data set: Cytotoxicity against mouse C38 cells at 1.8 mg/kg by in vivo assay. In kind it is functional, organism-based. The arrangement: dose 1.8 mg/kg. The essentials: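 In vivo mouse model bearing the murine colon adenocarcinoma C38, with compound dosed at 1.8 mg/kg or lower.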

Molecules are shown by their SMILES. In brackets after ≈: the same amount, converted by molar mass. Activity calls are given as the source filed them. No cut-off for these calls is given here. Starred links: 1 amine or outer side, 2 acyl side, 3 side chain; linkers in the order of their positions; H or OH if unused. Positions of bridges follow the written chain, without caps; N, C: chain ends. Non-standard residues stand in square brackets, D forms with d. Residues, ends and D or L forms follow the SMILES beside them. X1 = CC[C@H](CCC[C@@H](O)[C@@H](C)C(=O)O[C@H](C)[C@@H](C)C/C=C(C)/C(=C\C(=O)[*:1])OC)O[*:2]; X2 = CC[C@H](CCC[C@@H](O)[C@@H](C)C(=O)O[C@H](C)[C@@H](C)C/C=C(\C)C(=O)CC(=O)[*:1])O[*:2]; NMeI = CC[C@H](C)[C@H](NC)C(=O)O; NMeV = CN[C@H](C(=O)O)C(C)C; NMeS = CN[C@@H](CO)C(=O)O

As to `CC[C@@H]1CCC[C@@H](O)[C@@H](C)C(=O)O[C@H](C)[C@@H](C)C/C=C(C)/C(OC)=C\C(=O)N(C)[C@@H]([C@@H](C)CC)C(=O)N(C)[C@@H](C(C)C)C(=O)N(C)[C@@H](COC)C(=O)N2CCC[C@H]2C(=O)N(C)[C@@H](C(C)C)C(=O)N2CCC[C@H]2C(=O)O1` [LYNGBYASTATIN 2] ([NMeI][NMeV][NMeS](Me)P[NMeV]P; linker N-C via X1), the IC50 was 0.014 µg/mL (≈ 0.0132 µM) in the data set on LoVo and 0.02 µg/mL (≈ 0.0189 µM) in the data set on KB. Moreover, the result (in data set [1]; in data set [2]; in data set [3]; in the data set on MC-38) was inactive. In the data set listed under Mus musculus, this compound returned an LD100 of 3 mg/kg.

Regarding `CC[C@@H]1CCC[C@@H](O)[C@@H](C)C(=O)O[C@H](C)[C@@H](C)C/C=C(\C)C(=O)CC(=O)N(C)[C@@H]([C@@H](C)CC)C(=O)N(C)[C@@H](C(C)C)C(=O)N(C)[C@@H](COC)C(=O)N2CCC[C@H]2C(=O)N(C)[C@@H](C(C)C)C(=O)N2CCC[C@H]2C(=O)O1` [NORLYNGBYASTATIN 2] ([NMeI][NMeV][NMeS](Me)P[NMeV]P; linker N-C via X2), the results for the concentration for half-maximal inhibition (IC50) in the data set on LoVo and in the data set with KB were 0.475 µg/mL (≈ 0.454 µM) and 0.93 µg/mL (≈ 0.89 µM), respectively. Also, the result in data set [1], in data set [2] and in data set [3] was inactive.

The term IC50 denotes the point on the concentration scale where inhibition reaches its midpoint. Read a low IC50 as inhibition by little substance.

The values above are taken from ChEMBL document CHEMBL1142554, “Lyngbyastatin 2 and norlyngbyastatin 2, analogues of dolastatin G and nordolastatin G from the marine cyanobacterium Lyngbya majuscula” (J Nat Prod, 1999).
